{"source": "ChEMBL document CHEMBL3351516", "about": "“Efficient synthesis of eudistomin U and evaluation of its cytotoxicity” (Bioorg Med Chem Lett, 2014)", "key": {"[1]": {"experiment": "Cytotoxicity against human Caov3 cells after 24 hrs by MTT assay", "format": "functional, cell-based", "conditions": "Caov-3, 24 h", "how_it_was_run": "(§1)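 Cells were grown 72 h in DMEM/F12 with penicillin, streptomycin and L-glutamate, trypsinized and counted. Plated at 10,000 cells/well in IMDM, held 24 h at 37 °C, 5% CO₂, then treated 24 h with 0.1–300 µM (0.1% DMSO); DMSO control row. MTT (5 mg/mL in PBS, 20 µL/well) for 2 h, dissolved in DMSO, A490. Sigmoidal-fit IC50 from percent survival.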"}, "[2]": {"experiment": "Cytotoxicity against human WM266.4 cells after 24 hrs by MTT assay", "format": "functional, cell-based", "conditions": "WM 266-4, 24 h", "how_it_was_run": "as §1"}, "Saccharomyces cerevisiae": {"tested_on": "Saccharomyces cerevisiae", "experiment": "Antibacterial activity against Saccharomyces cerevisiae measured every 2.5 hrs by spectrophotometry", "format": "functional, organism-based", "how_it_was_run": "(§2)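 Yeasts were grown overnight at 30 °C: S. cerevisiae in synthetic dextrose medium, C. albicans wild-type diploid in WYPD with glucose. Subcultured to OD 0.1 and grown 2 h. Exposed to 0.1–300 µM (0.3% DMSO), with DMSO and caspofungin 1 µg/mL controls. Shaken at 30 °C, OD read every 2.5 h in duplicate to about 7.5 h. Sigmoidal-fit IC50, mean of three trials.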"}, "Streptococcus pyogenes": {"tested_on": "Streptococcus pyogenes", "experiment": "Antibacterial activity against Streptococcus pyogenes measured after overnight incubation by spectrophotometry", "format": "functional, organism-based", "how_it_was_run": "(§3)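 Bacteria were grown overnight at 37 °C in Luria broth, subcultured to OD 0.1 and grown 2 h more. Culture was added to cuvettes holding 0.1–300 µM test agent (0.3% DMSO). Controls were DMSO and streptomycin: 0.500 µg/mL for P. aeruginosa, 0.0625 µg/mL for the others. Shaken at 37 °C with OD read every 2.5 h in duplicate to about 7.5 h. IC50 from sigmoidal fit, mean of three trials.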"}, "Staphylococcus aureus": {"tested_on": "Staphylococcus aureus", "experiment": "Antibacterial activity against Staphylococcus aureus measured after overnight incubation by spectrophotometry", "format": "functional, organism-based", "how_it_was_run": "as §3"}, "Pseudomonas aeruginosa": {"tested_on": "Pseudomonas aeruginosa", "experiment": "Antibacterial activity against Pseudomonas aeruginosa measured after overnight incubation by spectrophotometry", "format": "functional, organism-based", "how_it_was_run": "as §3"}, "[3]": {"experiment": "Cytotoxicity against human C19 cells after 24 hrs by MTT assay", "format": "functional, cell-based", "conditions": "C19, 24 h", "how_it_was_run": "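Thawed C-19 leukemia cells were grown 48 h in IMDM with penicillin, streptomycin and L-glutamate at 37 °C, 5% CO₂. Plated at 10,000 cells/well in IMDM, held 24 h, then treated 24 h with 0.1–300 µM (0.1% DMSO); DMSO control row. MTT (5 mg/mL in PBS, 20 µL/well) for 2 h, dissolved in DMSO, A490. IC50 from sigmoidal fit of percent survival.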"}, "P388": {"tested_on": "P388", "experiment": "Growth inhibition of mouse P388 cells at 10 uM", "format": "functional", "conditions": "read-out: GI"}, "Escherichia coli": {"tested_on": "Escherichia coli", "experiment": "Antibacterial activity against Escherichia coli measured after overnight incubation by spectrophotometry", "format": "functional, organism-based", "how_it_was_run": "as §3"}, "[4]": {"tested_on": "Mycolicibacterium smegmatis", "experiment": "Antibacterial activity against Mycobacterium smegmatis measured every 2.5 hrs by spectrophotometry", "format": "functional, organism-based", "how_it_was_run": "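M. smegmatis MC²155 was grown 48 h at 37 °C with shaking in 7H9 complete medium with Tween, diluted 1:1000 and grown overnight. It was then subcultured to OD 0.1 and grown 2 h. Exposed to 0.1–300 µM (0.3% DMSO), with DMSO and streptomycin 0.250 µg/mL controls. Shaken at 37 °C, OD read every 2.5 h in duplicate to about 7.5 h. Sigmoidal-fit IC50, mean of three trials.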"}, "Candida albicans": {"tested_on": "Candida albicans", "experiment": "Antibacterial activity against Candida albicans measured every 2.5 hrs by spectrophotometry", "format": "functional, organism-based", "how_it_was_run": "as §2"}}, "data": [{"smiles": "c1ccc2c(-c3nccc4c3[nH]c3ccccc34)c[nH]c2c1", "values": [{"measurement": "IC50", "setting": "[1]", "result": 24.9, "unit": "µg/mL"}, {"measurement": "IC50", "setting": "[2]", "result": 27.5, "unit": "µg/mL"}, {"measurement": "IC50", "setting": "Saccharomyces cerevisiae", "result": "> 300", "unit": "µg/mL"}, {"measurement": "IC50", "setting": "Streptococcus pyogenes", "result": 3.4, "unit": "µg/mL"}, {"measurement": "IC50", "setting": "Staphylococcus aureus", "result": 6.4, "unit": "µg/mL"}, {"measurement": "IC50", "setting": "Pseudomonas aeruginosa", "result": 27.7, "unit": "µg/mL"}, {"measurement": "IC50", "setting": "[3]", "result": 15.6, "unit": "µg/mL"}, {"measurement": "inhibition of growth at 10 µM", "setting": "P388", "result": 38, "unit": "%"}, {"measurement": "IC50", "setting": "Escherichia coli", "result": 12.3, "unit": "µg/mL"}, {"measurement": "IC50", "setting": "[4]", "result": 3.6, "unit": "µg/mL"}, {"measurement": "IC50", "setting": "Candida albicans", "result": "> 30", "unit": "µg/mL"}]}]}
